This is an account of results in PubChem BioAssay AID692 (The Scripps Research Institute Molecular Screening Center, 2007).

Molecules are shown by their SMILES. Activity calls are given as the source filed them.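 The calls were made as follows: active = EC50 at or below a set limit; inactive = the rest.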

Chain of Steroidogenic factor 1 (Homo sapiens) (Q13285 whole entry, looked up, the tested form may be a part): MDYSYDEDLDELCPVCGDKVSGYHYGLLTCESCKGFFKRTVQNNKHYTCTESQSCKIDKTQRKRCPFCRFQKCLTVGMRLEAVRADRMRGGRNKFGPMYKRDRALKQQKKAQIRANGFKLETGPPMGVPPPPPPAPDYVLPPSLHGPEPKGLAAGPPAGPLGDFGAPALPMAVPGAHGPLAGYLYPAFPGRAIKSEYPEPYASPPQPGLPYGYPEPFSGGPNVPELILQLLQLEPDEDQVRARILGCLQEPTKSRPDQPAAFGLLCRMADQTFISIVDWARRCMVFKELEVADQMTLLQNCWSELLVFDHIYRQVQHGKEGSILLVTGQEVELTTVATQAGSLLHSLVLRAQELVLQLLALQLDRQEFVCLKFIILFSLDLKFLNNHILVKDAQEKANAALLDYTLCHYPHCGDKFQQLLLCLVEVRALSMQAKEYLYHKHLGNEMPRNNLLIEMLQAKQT

The assay addresses Steroidogenic factor 1 (Homo sapiens) (UniProt Q13285). Put plainly: activation of SF-1 LBD reporter – cell-based, CHO-K1, Gal4-SF-1 LBD, luciferase luminescence, dose response (AID 692). As to conditions: CHO-K1 Gal4-SF1 LBD luciferase reporter. In short, it runs like this:
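Assay system: CHO-K1 Gal4–SF-1 LBD luciferase reporter cells; Doses: 10 points, 1:3 steps, up to 100 µM; Incubation: compound exposure of cells 20 h at 37 °C; Technique: luminescence; Read-out: % activation vs DMSO/mock-transfected cells, EC50 from four-parameter sigmoidal fit; Benchmarks: DMSO-treated transfected cells and mock-transfected background; Replication: triplicate.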
For orientation: In a reporter assay the amount or activity of a reporter protein is the signal.
For the compound `COC(=O)c1ccc(/C(O)=C(\C#N)c2nc3ccccc3s2)cc1`, the EC50 is 2.71 µM.

`O=C1CCCC(O)=C1C=Nc1ccc(O)cc1`: the EC50 was 3.76 µM. In the case of `CC1(C)CC(=O)C(C=Nc2ccccc2)=C(O)C1` it was 6.83 µM; in that of `Cc1ccc(C2/C(=C(\O)c3cnn(-c4ccccc4)c3C)C(=O)C(=O)N2CCN(C)C)o1` (stereo not drawn), 3.59 µM; in that of `C/C(N)=C(/C#N)C(=O)CSc1ccc2c(c1)OCCO2`, 2.89 µM.

Consider `COc1cc(C2C3C(=O)N(c4ccccc4)C(=O)C3ON2c2ccccc2)ccc1O` (stereo not drawn), for which the EC50 entry was “inactive”. Turning to `COc1ccc(C(=O)/C=C/Nc2cccc(C)n2)cc1OC`, the EC50 was 0.401 µM. In the case of `CC1(C)CC(=O)C(C=Nc2ccc3[nH]ncc3c2)=C(O)C1` it was > 11 µM (inactive).

As a reminder, the EC50 is the midpoint of the concentration-response curve.
